{
  "source": "ChEMBL document CHEMBL3351782",
  "about": "“Synthesis and biological evaluation of glaucocalyxin A derivatives as potential anticancer agents” (Eur J Med Chem, 2014)",
  "key": {"[1]": {"assay": "Antiproliferative activity against human SMMC7721 cells after 48 hrs by MTT assay", "assay_type": "functional, cell-based", "conditions": "SMMC-7721, 48 h", "how_it_was_run": "(§1)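 Cells were seeded at 3 × 10^3 per well and exposed 24 h later, while growing exponentially, to compounds at final concentrations of 1.25 to 40 for 48 h. MTT (5 mg/mL in PBS) was then added for 6 h. The medium was aspirated, the formazan dissolved in DMSO and absorbance read at 570 nm. Survival is relative to untreated cells; IC50 comes from triplicate wells in at least three independent experiments.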"}, "[2]": {"tested_on": "B16", "assay": "Antiproliferative activity against mouse B16 cells after 48 hrs by MTT assay", "assay_type": "functional, cell-based", "conditions": "B16, 48 h", "how_it_was_run": "as §1"}, "[3]": {"assay": "Antiproliferative activity against human SGC7901 cells after 48 hrs by MTT assay", "assay_type": "functional, cell-based", "conditions": "SGC-7901, 48 h", "how_it_was_run": "as §1"}, "[4]": {"tested_on": "A549", "assay": "Antiproliferative activity against human A549 cells after 48 hrs by MTT assay", "assay_type": "functional, cell-based", "conditions": "A549, 48 h", "how_it_was_run": "as §1"}, "[5]": {"tested_on": "KB", "assay": "Antiproliferative activity against human KB cells after 48 hrs by MTT assay", "assay_type": "functional, cell-based", "how_it_was_run": "as §1"}, "[6]": {"assay": "Antiproliferative activity against human HL60 cells after 48 hrs by MTT assay", "assay_type": "functional, cell-based", "conditions": "HL-60, 48 h", "how_it_was_run": "as §1"}, "[7]": {"assay": "Antiproliferative activity against human HL7702 cells after 48 hrs by MTT assay", "assay_type": "cell-based", "conditions": "L02, 48 h", "how_it_was_run": "as §1"}},
  "data": [
    {"smiles": "CC1(C)C(=O)CC[C@]2(C)[C@@H]1C[C@@H](O)[C@]13C(=O)C(CNC4CCCCC4)[C@H](CC[C@@H]21)[C@H]3O", "note": "(stereo partly specified)", "values": [
      {"measurement": "IC50", "setting": "[1]", "value": 15.2, "unit": "µM"},
      {"measurement": "IC50", "setting": "[2]", "value": 5.66, "unit": "µM"},
      {"measurement": "IC50", "setting": "[3]", "value": 20.7, "unit": "µM"},
      {"measurement": "IC50", "setting": "[4]", "value": 11.1, "unit": "µM"},
      {"measurement": "IC50", "setting": "[5]", "value": 11.3, "unit": "µM"},
      {"measurement": "IC50", "setting": "[6]", "value": 9.35, "unit": "µM"},
      {"measurement": "IC50", "setting": "[7]", "value": 8.95, "unit": "µM"}
    ]},
    {"smiles": "CC1(C)C(=O)CC[C@]2(C)[C@@H]1C[C@@H](O)[C@]13C(=O)C(CNc4ccc(Cl)cc4)[C@H](CC[C@@H]21)[C@H]3O", "note": "(stereo partly specified)", "values": [
      {"measurement": "IC50", "setting": "[1]", "value": 14.1, "unit": "µM"},
      {"measurement": "IC50", "setting": "[2]", "value": 9.4, "unit": "µM"},
      {"measurement": "IC50", "setting": "[3]", "value": 21.2, "unit": "µM"},
      {"measurement": "IC50", "setting": "[4]", "value": 15.8, "unit": "µM"},
      {"measurement": "IC50", "setting": "[5]", "value": 6.54, "unit": "µM"},
      {"measurement": "IC50", "setting": "[6]", "value": 14.1, "unit": "µM"}
    ]},
    {"smiles": "COc1ccc(NCC2C(=O)[C@@]34[C@H](O)C[C@@H]5C(C)(C)C(=O)CC[C@@]5(C)[C@@H]3CC[C@@H]2[C@H]4O)cc1", "note": "(stereo partly specified)", "values": [
      {"measurement": "IC50", "setting": "[1]", "value": 18, "unit": "µM"},
      {"measurement": "IC50", "setting": "[2]", "value": 12.1, "unit": "µM"},
      {"measurement": "IC50", "setting": "[3]", "value": 22.4, "unit": "µM"},
      {"measurement": "IC50", "setting": "[4]", "value": 13.6, "unit": "µM"},
      {"measurement": "IC50", "setting": "[5]", "value": 6.41, "unit": "µM"},
      {"measurement": "IC50", "setting": "[6]", "value": 5.7, "unit": "µM"}
    ]},
    {"smiles": "CC1(C)C(=O)CC[C@]2(C)[C@@H]1C[C@@H](O)[C@]13C(=O)C(CNc4ccc(S(=O)(=O)c5ccccc5)cc4)[C@H](CC[C@@H]21)[C@H]3O", "note": "(stereo partly specified)", "values": [
      {"measurement": "IC50", "setting": "[1]", "value": 14.1, "unit": "µM"},
      {"measurement": "IC50", "setting": "[2]", "value": 10.5, "unit": "µM"},
      {"measurement": "IC50", "setting": "[3]", "value": 15.5, "unit": "µM"},
      {"measurement": "IC50", "setting": "[4]", "value": 13.7, "unit": "µM"},
      {"measurement": "IC50", "setting": "[5]", "value": 5.64, "unit": "µM"},
      {"measurement": "IC50", "setting": "[6]", "value": 15.3, "unit": "µM"}
    ]},
    {"smiles": "CC1(C)C(=O)CC[C@]2(C)[C@@H]1C[C@@H](O)[C@]13C(=O)C(CNc4ccc(C(=O)O)cc4)[C@H](CC[C@@H]21)[C@H]3O", "note": "(stereo partly specified)", "values": [
      {"measurement": "IC50", "setting": "[1]", "value": 16.8, "unit": "µM"},
      {"measurement": "IC50", "setting": "[2]", "value": 6.79, "unit": "µM"},
      {"measurement": "IC50", "setting": "[3]", "value": 22.3, "unit": "µM"},
      {"measurement": "IC50", "setting": "[4]", "value": 11.7, "unit": "µM"},
      {"measurement": "IC50", "setting": "[5]", "value": 6.13, "unit": "µM"},
      {"measurement": "IC50", "setting": "[6]", "value": 10.5, "unit": "µM"},
      {"measurement": "IC50", "setting": "[7]", "value": 35.4, "unit": "µM"}
    ]},
    {"smiles": "Cc1cccc(NCC2C(=O)[C@@]34[C@H](O)C[C@@H]5C(C)(C)C(=O)CC[C@@]5(C)[C@@H]3CC[C@@H]2[C@H]4O)c1", "note": "(stereo partly specified)", "values": [
      {"measurement": "IC50", "setting": "[1]", "value": 20.7, "unit": "µM"},
      {"measurement": "IC50", "setting": "[2]", "value": 14.4, "unit": "µM"},
      {"measurement": "IC50", "setting": "[3]", "value": 38.7, "unit": "µM"},
      {"measurement": "IC50", "setting": "[4]", "value": 28.3, "unit": "µM"},
      {"measurement": "IC50", "setting": "[5]", "value": 29.6, "unit": "µM"},
      {"measurement": "IC50", "setting": "[6]", "value": 13.5, "unit": "µM"}
    ]},
    {"smiles": "Cc1ccccc1NCC1C(=O)[C@@]23[C@H](O)C[C@@H]4C(C)(C)C(=O)CC[C@@]4(C)[C@@H]2CC[C@@H]1[C@H]3O", "note": "(stereo partly specified)", "values": [
      {"measurement": "IC50", "setting": "[1]", "value": 22.2, "unit": "µM"},
      {"measurement": "IC50", "setting": "[2]", "value": 19.2, "unit": "µM"},
      {"measurement": "IC50", "setting": "[3]", "value": 38.4, "unit": "µM"},
      {"measurement": "IC50", "setting": "[4]", "value": 24.7, "unit": "µM"},
      {"measurement": "IC50", "setting": "[5]", "value": 23.4, "unit": "µM"},
      {"measurement": "IC50", "setting": "[6]", "value": 18.1, "unit": "µM"}
    ]},
    {"smiles": "CC1(C)C(=O)CC[C@]2(C)[C@@H]1C[C@@H](O)[C@]13C(=O)C(CNc4ccccc4Br)[C@H](CC[C@@H]21)[C@H]3O", "note": "(stereo partly specified)", "values": [
      {"measurement": "IC50", "setting": "[1]", "value": 28.4, "unit": "µM"},
      {"measurement": "IC50", "setting": "[2]", "value": 15.2, "unit": "µM"},
      {"measurement": "IC50", "setting": "[3]", "value": 33.5, "unit": "µM"},
      {"measurement": "IC50", "setting": "[4]", "value": 32.6, "unit": "µM"},
      {"measurement": "IC50", "setting": "[5]", "value": 13.9, "unit": "µM"},
      {"measurement": "IC50", "setting": "[6]", "value": 12.5, "unit": "µM"}
    ]},
    {"smiles": "CC1(C)C(=O)CC[C@]2(C)[C@@H]1C[C@@H](O)[C@]13C(=O)C(CNc4cccc(C#N)c4)[C@H](CC[C@@H]21)[C@H]3O", "note": "(stereo partly specified)", "values": [
      {"measurement": "IC50", "setting": "[1]", "value": 19.1, "unit": "µM"},
      {"measurement": "IC50", "setting": "[2]", "value": 18.2, "unit": "µM"},
      {"measurement": "IC50", "setting": "[3]", "value": 24.4, "unit": "µM"},
      {"measurement": "IC50", "setting": "[4]", "value": 21.3, "unit": "µM"},
      {"measurement": "IC50", "setting": "[5]", "value": 8.08, "unit": "µM"},
      {"measurement": "IC50", "setting": "[6]", "value": 23.2, "unit": "µM"}
    ]}
  ]
}
